This note sets out measurements from publication PMC2711440 (Nature, 2009).

What all share (type): cell-based
Assay [1] has as its system NR1wt/NR2A-(2D NTD+L) receptors. The experiment in a line: Kinetics of inhibition by MK-801, oocyte voltage-clamp. As to conditions: NR2A-(2D NTD+L) vs NR2Awt.
Assay [2] concerns the target T1, NR1wt/NR2Dwt receptors (Rattus norvegicus, UniProt P35439+Q62645). The description is as above. As to conditions: trace of Fig. 1f.
Assay [3] relates to NR1wt/NR2D-ΔNTD receptors. The description is as above. As to conditions: trace of Fig. 1f.
The test system of assay [4] is NR1wt/NR2D-(2A NTD+L) receptors. The description is as above. The following applies: trace of Fig. 1f.
The subject of assay [5] is NR1-A652C/NR2A-(2D NTD+L) receptors. The experiment in a line: MTSEA-induced potentiation of currents. As to conditions: NR2A-(2D NTD+L) vs NR2Awt.
The target in the next assay is NR1-A652C/NR2D receptors (Homo sapiens, UniProt O15399+Q05586, A652C). The experiment in a line: MTSEA-induced potentiation of currents. As to conditions: NR2D-containing receptors (NR1-A652C).
Assay [6] has as its system NR1-A652C/NR2D-ΔNTD receptors. The experiment in a line: MTSEA-induced potentiation of currents. As to conditions: NR2D-ΔNTD vs NR2D.
A further assay concerns the target NR1wt/NR2Awt receptors (Homo sapiens, UniProt Q05586+Q12879). The experiment in a line: Zinc sensitivity. Summed up: (§1)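 Two-electrode voltage clamp was run at −60 mV at room temperature on oocytes nuclear-injected with NR1 and NR2 cDNAs (10 ng/µl, 1:1). […] Free zinc was buffered with tricine 10 mM (1 nM–1 µM) or ADA 1 mM (0.1–100 nM), and "0" zinc contained 10 µM DTPA. Dose-response curves gave IC50 and maximal inhibition.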

Another assay addresses NR1wt/NR2Bwt receptors (Homo sapiens, UniProt Q05586+Q13224). The experiment in a line: Zinc sensitivity. The method, boiled down:
as §1

In assay [7] the target is T1, NR1wt/NR2Dwt receptors. The experiment in a line: Zinc sensitivity. The method, boiled down: as §1
Assay [8] addresses NR1wt/NR2B-(2A NTD) receptors. The experiment in a line: Zinc sensitivity. Summed up:
as §1

In assay [9] the target is NR1wt/NR2B-(2A NTD+L) receptors. The experiment in a line: Zinc sensitivity. The method, boiled down: as §1
Assay [10] has as its target NR1wt/NR2D-(2A NTD+L) receptors. The experiment in a line: Zinc sensitivity. Summed up: as §1
In assay [11] the test system is receptors incorporating NR1wt and NR2Awt, NR2Bwt, NR2Dwt, NR2B-(2A NTD), NR2B-(2A NTD+L) or NR2D-(2A NTD+L). The experiment in a line: Zinc sensitivity. The following applies: zinc dose-response, all constructs of Fig. 3a. Summed up: as §1

Structures are written as SMILES.

T1 sequence (Q62645 28-1323, other chains not shown): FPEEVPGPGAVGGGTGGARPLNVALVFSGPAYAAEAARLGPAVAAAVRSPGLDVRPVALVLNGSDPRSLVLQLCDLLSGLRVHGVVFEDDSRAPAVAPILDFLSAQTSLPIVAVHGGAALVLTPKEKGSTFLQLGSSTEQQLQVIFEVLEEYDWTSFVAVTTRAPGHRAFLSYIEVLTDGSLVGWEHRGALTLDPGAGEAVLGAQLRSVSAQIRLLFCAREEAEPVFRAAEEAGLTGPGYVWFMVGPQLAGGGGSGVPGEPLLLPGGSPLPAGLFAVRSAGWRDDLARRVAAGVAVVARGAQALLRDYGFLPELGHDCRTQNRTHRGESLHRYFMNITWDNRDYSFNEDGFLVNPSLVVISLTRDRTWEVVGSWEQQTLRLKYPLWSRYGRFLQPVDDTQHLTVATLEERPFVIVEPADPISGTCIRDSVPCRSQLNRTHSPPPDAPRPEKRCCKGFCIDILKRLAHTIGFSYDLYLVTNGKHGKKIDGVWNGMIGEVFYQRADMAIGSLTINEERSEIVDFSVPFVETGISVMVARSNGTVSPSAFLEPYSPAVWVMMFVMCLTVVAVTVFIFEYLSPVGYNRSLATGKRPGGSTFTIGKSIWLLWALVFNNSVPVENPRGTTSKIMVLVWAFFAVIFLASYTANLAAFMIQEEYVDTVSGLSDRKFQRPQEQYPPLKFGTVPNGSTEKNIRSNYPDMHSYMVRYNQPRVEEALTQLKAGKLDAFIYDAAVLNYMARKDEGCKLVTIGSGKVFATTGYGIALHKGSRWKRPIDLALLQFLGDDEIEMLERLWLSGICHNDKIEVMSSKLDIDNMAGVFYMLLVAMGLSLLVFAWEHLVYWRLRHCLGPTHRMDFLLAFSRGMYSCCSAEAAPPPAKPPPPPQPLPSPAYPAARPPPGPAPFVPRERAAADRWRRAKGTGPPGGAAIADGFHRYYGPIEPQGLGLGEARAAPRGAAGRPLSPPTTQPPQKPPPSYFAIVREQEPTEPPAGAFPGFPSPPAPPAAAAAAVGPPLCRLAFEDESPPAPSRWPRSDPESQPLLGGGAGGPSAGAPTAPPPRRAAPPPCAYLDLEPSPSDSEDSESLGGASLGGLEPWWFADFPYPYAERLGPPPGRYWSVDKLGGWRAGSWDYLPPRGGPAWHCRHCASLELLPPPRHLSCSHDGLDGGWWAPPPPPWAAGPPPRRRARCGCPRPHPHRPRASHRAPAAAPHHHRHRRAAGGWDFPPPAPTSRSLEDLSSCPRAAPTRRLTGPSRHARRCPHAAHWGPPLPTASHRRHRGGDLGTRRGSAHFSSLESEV
Sequence of NR1wt/NR2Bwt receptors (Q13224 27-1484, other chains not shown): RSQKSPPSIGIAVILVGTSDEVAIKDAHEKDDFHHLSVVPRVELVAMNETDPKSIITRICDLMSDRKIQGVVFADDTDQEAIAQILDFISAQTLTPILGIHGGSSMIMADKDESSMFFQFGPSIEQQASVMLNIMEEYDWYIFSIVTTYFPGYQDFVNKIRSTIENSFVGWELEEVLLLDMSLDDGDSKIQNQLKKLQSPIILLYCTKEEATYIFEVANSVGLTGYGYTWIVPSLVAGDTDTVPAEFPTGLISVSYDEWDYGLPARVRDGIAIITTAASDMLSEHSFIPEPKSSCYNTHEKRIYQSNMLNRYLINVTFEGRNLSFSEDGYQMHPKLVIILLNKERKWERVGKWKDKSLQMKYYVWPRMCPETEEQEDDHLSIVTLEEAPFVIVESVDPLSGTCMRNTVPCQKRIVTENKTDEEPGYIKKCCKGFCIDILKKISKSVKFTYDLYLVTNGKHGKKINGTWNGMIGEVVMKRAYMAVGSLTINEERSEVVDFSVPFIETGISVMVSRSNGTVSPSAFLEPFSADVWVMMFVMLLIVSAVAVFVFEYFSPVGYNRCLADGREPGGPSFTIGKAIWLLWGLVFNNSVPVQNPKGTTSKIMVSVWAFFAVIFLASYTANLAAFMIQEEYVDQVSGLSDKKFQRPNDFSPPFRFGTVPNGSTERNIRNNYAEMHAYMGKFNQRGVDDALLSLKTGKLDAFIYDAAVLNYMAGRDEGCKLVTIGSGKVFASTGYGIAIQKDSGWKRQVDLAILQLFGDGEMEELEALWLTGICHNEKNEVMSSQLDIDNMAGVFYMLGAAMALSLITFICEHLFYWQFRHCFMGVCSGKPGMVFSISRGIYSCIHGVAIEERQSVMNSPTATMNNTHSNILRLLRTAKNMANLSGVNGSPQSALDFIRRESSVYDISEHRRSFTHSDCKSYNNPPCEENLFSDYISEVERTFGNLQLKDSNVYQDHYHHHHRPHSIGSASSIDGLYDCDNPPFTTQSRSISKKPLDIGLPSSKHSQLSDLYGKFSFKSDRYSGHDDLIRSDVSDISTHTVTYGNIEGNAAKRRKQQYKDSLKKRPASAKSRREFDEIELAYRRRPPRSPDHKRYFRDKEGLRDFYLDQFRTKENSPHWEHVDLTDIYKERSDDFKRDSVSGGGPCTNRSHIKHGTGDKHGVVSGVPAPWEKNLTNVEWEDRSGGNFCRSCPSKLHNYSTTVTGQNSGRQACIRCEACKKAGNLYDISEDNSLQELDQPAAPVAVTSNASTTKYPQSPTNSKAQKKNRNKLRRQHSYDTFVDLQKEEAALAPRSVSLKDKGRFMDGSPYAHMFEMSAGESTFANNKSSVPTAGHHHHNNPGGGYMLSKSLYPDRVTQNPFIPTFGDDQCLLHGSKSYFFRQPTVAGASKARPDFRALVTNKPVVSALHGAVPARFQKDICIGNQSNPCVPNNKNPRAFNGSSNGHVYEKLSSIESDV
Sequence of NR1wt/NR2Awt receptors (Q12879 23-1464, other chains not shown): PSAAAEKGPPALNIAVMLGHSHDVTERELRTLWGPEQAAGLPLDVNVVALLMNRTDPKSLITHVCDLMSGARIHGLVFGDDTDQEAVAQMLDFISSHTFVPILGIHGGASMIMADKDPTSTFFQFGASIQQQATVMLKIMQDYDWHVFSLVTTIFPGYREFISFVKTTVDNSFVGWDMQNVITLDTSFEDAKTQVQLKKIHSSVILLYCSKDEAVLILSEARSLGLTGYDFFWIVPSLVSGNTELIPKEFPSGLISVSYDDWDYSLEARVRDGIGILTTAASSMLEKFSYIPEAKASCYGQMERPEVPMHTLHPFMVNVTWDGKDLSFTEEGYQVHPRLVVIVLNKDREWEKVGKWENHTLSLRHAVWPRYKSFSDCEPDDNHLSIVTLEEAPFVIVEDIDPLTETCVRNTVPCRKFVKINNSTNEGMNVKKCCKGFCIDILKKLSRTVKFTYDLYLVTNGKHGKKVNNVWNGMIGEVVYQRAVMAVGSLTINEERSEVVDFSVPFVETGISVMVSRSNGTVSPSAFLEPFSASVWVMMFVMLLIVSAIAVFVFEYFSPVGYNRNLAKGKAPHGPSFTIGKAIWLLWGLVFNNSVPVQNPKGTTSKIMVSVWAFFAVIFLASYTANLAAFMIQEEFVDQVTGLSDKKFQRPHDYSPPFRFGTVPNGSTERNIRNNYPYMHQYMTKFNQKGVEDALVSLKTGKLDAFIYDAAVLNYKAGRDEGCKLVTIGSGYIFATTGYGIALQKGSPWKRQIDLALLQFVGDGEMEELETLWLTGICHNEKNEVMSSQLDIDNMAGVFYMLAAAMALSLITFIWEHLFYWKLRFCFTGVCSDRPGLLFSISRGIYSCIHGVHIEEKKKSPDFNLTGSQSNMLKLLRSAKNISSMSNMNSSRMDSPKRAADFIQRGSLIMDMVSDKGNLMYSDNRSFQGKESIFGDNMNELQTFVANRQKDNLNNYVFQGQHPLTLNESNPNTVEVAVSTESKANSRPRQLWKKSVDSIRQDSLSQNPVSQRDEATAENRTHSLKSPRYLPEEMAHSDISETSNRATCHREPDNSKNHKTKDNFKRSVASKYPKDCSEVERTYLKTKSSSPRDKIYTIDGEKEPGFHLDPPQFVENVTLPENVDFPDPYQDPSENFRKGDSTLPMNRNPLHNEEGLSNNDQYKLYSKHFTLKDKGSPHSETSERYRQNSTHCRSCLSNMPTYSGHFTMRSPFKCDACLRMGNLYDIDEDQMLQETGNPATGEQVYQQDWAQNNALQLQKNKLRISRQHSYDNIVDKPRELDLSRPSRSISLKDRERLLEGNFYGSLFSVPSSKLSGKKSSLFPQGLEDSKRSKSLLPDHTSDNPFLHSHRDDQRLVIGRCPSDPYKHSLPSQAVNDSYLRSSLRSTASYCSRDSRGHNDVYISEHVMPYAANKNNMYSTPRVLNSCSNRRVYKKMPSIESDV

Regarding `C[C@]12N[C@H](Cc3ccccc31)c1ccccc12` [MK-801], the “MK-801 inhibition slower than at NR2Awt-containing receptors” value in assay [1] was 15 fold. For the same compound, the results for the “τon of inhibition by MK-801” value (on NR1wt/NR2Dwt receptors [2]; in [3]; in [4]) were 32 s, 5.7 s and 1.6 s, respectively.
Regarding `Br.CS(=O)(=O)SCCN` [MTSEA, 2-aminoethylmethanethiosulfonatehydrobromide], the “Higher MTSEA-potentiation than NR2Awt-containing receptors” value in [5] came out at 17 fold. The MTSEA-induced potentiation on NR1-A652C/NR2D receptors is ~ 300 fold. In [6], the “Decrease in MTSEA potentiation on deleting the NR2D-NTD” value stood at 4 fold.
Consider `[Zn+2]` [Zinc, zinc], for which the IC50 on NR1wt/NR2Awt receptors was determined as 7.5 nM; against NR1wt/NR2Bwt receptors, 720 nM; against NR1wt/NR2Dwt receptors [7], 7800 nM; in assay [8] it was 0.2 nM; in [9] it was 5.4 nM; in [10], 1.5 nM. Further, the Inhibmax on NR1wt/NR2Awt receptors is 81%; on NR1wt/NR2Bwt receptors, 98%; on NR1wt/NR2Dwt receptors [7], 100%; in assay [8], 83%; in assay [9] it was 86%; in [10] it was 90%. Moreover, in assay [11], the nH was 0.9–1.2.

Broadly, the IC50 is the point on the concentration scale where inhibition reaches its midpoint. High values mean a need for much substance, low ones inhibition by little substance.
